Screens from PubChem BioAssay.
The sample as a whole holds a higher share of hits than the screen did.
KCC2 mod: KCC2 (human) Cl- transport modulation. KCC2 cells, thallium flux FluoZin-2 fluorescence. B-score of Tl+ flux slope (higher = more flux/activation; lower = inhibition) at 10 µM. 190,000 tested, 2.2% active;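 active = thallium flux slope and its plate-corrected score both differing from the plate sample mean at a set confidence after two filtering rounds, in either direction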;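 note: slope of fluorescence scaled to starting intensity during 10 to 20 s after thallium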
Target sequence (Q9H2X9 whole entry, looked up): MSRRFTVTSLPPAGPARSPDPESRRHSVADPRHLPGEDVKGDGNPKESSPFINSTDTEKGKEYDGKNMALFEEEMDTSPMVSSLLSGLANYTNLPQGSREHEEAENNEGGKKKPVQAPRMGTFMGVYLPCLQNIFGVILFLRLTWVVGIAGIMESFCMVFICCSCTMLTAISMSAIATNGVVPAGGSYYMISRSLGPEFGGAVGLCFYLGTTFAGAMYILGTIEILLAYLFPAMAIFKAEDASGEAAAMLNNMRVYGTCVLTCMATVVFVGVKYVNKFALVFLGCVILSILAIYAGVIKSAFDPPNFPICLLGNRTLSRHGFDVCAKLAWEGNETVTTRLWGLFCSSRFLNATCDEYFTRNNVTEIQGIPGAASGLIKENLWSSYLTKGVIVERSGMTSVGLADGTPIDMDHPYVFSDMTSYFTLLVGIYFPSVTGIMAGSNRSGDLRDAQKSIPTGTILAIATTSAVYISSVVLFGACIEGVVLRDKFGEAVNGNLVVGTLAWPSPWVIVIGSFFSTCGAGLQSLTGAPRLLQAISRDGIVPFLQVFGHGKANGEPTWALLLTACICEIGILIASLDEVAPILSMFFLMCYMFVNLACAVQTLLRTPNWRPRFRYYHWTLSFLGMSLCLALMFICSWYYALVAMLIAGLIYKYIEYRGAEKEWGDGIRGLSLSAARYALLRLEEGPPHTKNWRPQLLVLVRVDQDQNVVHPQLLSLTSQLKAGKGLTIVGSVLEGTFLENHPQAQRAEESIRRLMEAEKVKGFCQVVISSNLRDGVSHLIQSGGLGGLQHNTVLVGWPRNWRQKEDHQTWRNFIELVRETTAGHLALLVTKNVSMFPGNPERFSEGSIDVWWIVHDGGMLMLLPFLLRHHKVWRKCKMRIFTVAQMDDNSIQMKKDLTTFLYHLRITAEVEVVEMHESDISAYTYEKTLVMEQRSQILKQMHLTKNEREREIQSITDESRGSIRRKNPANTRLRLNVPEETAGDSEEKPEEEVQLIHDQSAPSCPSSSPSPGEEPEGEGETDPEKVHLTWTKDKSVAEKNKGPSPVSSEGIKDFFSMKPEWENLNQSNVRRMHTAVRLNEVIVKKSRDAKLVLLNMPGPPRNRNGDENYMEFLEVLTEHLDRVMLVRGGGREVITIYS
pCIP destab: p/CIP protein destabilization; Q05BA5; decrease of EGFP signal, % at 10 µM; AID 1984; F442A p/CIP-EGFP cells, EGFP fluorescence, 16 h; 290,000 tested, 0.01% active;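 active = EGFP signal decrease of at least 30% at 10 µM or well 3 SD below plate mean, unless failing retest; inactive = the rest, including hits failing retest or dose response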
ABCB6 inh 2: human ABCB6 transporter inhibition; Q9NP58; K562-ABCB6 porphyrin accumulation, flow cytometry, 1 h; stronger effect = lower value; fluorescence ratio to DMSO, % at 10 µM; 360,000 tested, 0.19% active;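 active = fluorescence ratio to DMSO below 75%, the collection mean minus 3 SD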;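 note: signal is porphyrin accumulated inside mitochondria; 100% equals median channel fluorescence of DMSO control wells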
Dynein cargo inh: blocks dynein driven cargo transport along microtubules; 220,000 tested, 0.47% active; z-score, hits read low; 3617.4 mouse cells, GR-EGFP nuclear translocation imaging; test concentration mostly 20 µM; stimulated with dexamethasone, 1 µM; stronger effect = lower value;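 active = plate z-score of nuclear minus cytoplasmic receptor signal below a set negative limit, without overly bright fluorescence or cell loss, cut at about -3.5 in these data, passing the limit was not always enough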;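 note: z-score of nuclear minus cytoplasmic ring GR-EGFP intensity difference per well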
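Buffer or medium: tet-free, stripped-serum medium; reagent: dexamethasone at 1.0 µM final, 30 min; incubation: 48 h induction, 1 h compound, 30 min dex at 37 °C; measured by: formaldehyde fixation, Hoechst nuclear stain, 10x automated fluorescence imaging; read-out: nuclear-to-cytoplasmic GR-EGFP distribution per well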
V-ATPase pHluor: regulators of yeast V-ATPase proton transport; 350,000 tested, 0.37% active; S. cerevisiae, pHLuorin cytosolic pH fluorescence; response, % at 10 µM; in the data active = response mostly above about 7.3%, no sharp cut-off; inactive = mostly below about 5.4%; note: actives read high
VATPase regulator: regulators of yeast V-ATPase proton transport | S. cerevisiae pHLuorin cytosolic pH | AID 602197 | shares compounds with V-ATPase pHluor | response, % at 10 µM | 980 tested, 2% active; in the data active = response above about 24%;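 note: plate controls were vehicle wells for no effect and positive control wells for full effect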
The depositor's hits bear a star; . = no result shown.

SMILES | KCC2 mod | pCIP destab | ABCB6 inh 2 | Dynein cargo inh | V-ATPase pHluor | VATPase regulator
O=S1(=O)N[C@H](Cc2ccccc2)COc2cccc(N3CCN(Cc4ccccc4F)CC3)c21 | . | . | 96.0 | . | . | .
COC(=O)c1cc(Br)c(=O)n(-c2cc(C)on2)c1 | -0.674 | 12.3 | 95.0 | 0.607 | 8.0* | -2.5
COc1cc2c(cc1OC)CN(C(=O)CN1C(=O)c3ccc([N+](=O)[O-])cc3C1=O)CC2 | . | . | 103.0 | . | -0.7 | .
Cc1ccc(C)c(SCC(=O)NC2CCS(=O)(=O)C2)c1 (stereo not given) | . | . | 98.0 | . | 11.9* | -3.7
CCc1ccc(C2C3=C(CC(C)(C)CC3=O)Nc3c2c(=O)[nH]c2nc(C)nn32)cc1 (stereo not given) | -0.899 | 1.3 | 102.0 | 1.62 | 5.0 | .
CCC(=O)C1CCCN(C(=O)c2cccc(OC3CCN(S(C)(=O)=O)CC3)c2)C1 (stereo not given) | . | -0.7 | 98.0 | . | 12.1* | -0.6
CC(C)c1ccc(N(CC(=O)NC2CCCC2)C(=O)CCC(=O)Nc2ccccn2)cc1 | . | -4.8 | 95.0 | . | 15.1* | -1.5
Cc1ccc(NC(=O)c2ncn(CCCN3CCN(c4ccccn4)CC3)n2)cc1C | . | . | 100.0 | . | 12.7* | 1.5
COc1ccc(CCN(C)C(=O)c2ccc(S(=O)(=O)Nc3ccccc3F)cc2)cc1OC | . | 4.2 | 93.0 | . | 1.2 | .
COCCCNC(=O)C(Cc1ccccc1)NS(=O)(=O)c1ccc2c(c1)c(=O)n(C)c(=O)n2C (stereo not given) | -0.0568 | 1.0 | 98.0 | 0.109 | 16.2* | -1.9
CC(C)CCc1noc(CN(C)CCC2CCOCC2)n1 | 0.19 | 5.4 | 103.0 | -1.02 | -1.3 | .
CCNC(=S)N/N=C(\C)c1cccc(OC)c1 | 2.37 | 6.3 | 99.0 | -1.25 | -3.5 | .
CCN(CC)c1ccc(C2C(C(=O)Nc3ccccn3)=C(C)NC3=C2C(=O)CC(C)(C)C3)cc1 (stereo not given) | -0.89 | 0.5 | 96.0 | 2.21 | 16.6* | -0.6
COc1cccc(N2C(=O)c3ccncc3C2=O)c1 | 0.142 | -9.1 | 90.0 | -0.549 | 12.2* | -1.2
CCN(CC)CCCNC(=O)c1ccc2c(SCC(=O)O)c3c(nc2c1)CCC3 | 2.33 | -1.0 | . | 0.515 | . | .
COc1ccc(N(CC(=O)N/N=C/c2cc(Br)c(C)o2)S(=O)(=O)c2ccc(NC(C)=O)cc2)cc1 | 0.0635 | -1.4 | 102.0 | -0.238 | 10.7* | -2.4
Cc1c(OCC(=O)N2CCN(c3ccccc3)CC2)ccc2c3c(c(=O)oc12)CCCC3 | . | 10.7 | 96.0 | . | 0.4 | .
COc1ccc(C(=O)N2[C@@H](C(C)C)COc3cc(Br)ccc3S2(=O)=O)cc1 | . | . | 98.0 | . | 1.0 | .
Cc1sc(-c2ccccn2)nc1OC(=O)c1ccc(F)cc1F | -1.95 | -2.2 | 100.0 | 2.18 | 10.9* | 0.8
O=C(NC1CCCCCC1)c1ccc(OCC2CCCO2)cc1 (stereo not given) | 0.469 | -2.0 | 102.0 | -0.793 | 7.8* | 1.4
CCOC(=O)C1=C[C@@H](CC)N(S(=O)(=O)c2ccc(C)cc2)[C@H]1c1cccc(Cl)c1 | . | . | 99.0 | . | . | .
CN(CC(=O)NC1CCCCC1)S(=O)(=O)c1ccc(Cl)cc1 | 0.474 | -9.3 | 93.0 | -0.191 | 10.8* | 1.3
Cc1cccc(N(C)S(=O)(=O)c2ccc3[nH]cc(C(=O)N4CCOCC4)c(=O)c3c2)c1 | 1.31 | 9.9 | 98.0 | -0.716 | 1.9 | .
CCCN(CCC)CC(O)COc1ccc2c(c1)OCO2 (stereo not given) | 0.177 | 16.3 | 100.0 | -0.0806 | 8.9* | -4.2
COc1ccc(OC)c(CNC(=O)C2CCN(S(C)(=O)=O)CC2)c1 | 0.509 | -7.5 | 101.0 | -0.649 | 10.6* | -1.2
SMILES | KCC2 mod | pCIP destab | ABCB6 inh 2 | Dynein cargo inh | V-ATPase pHluor | VATPase regulator
CC(C)(C)c1cc(C(=O)N/N=C/c2cc3c(cc2Br)OCO3)n[nH]1 | . | 4.5 | 100.0 | . | 10.9* | 5.9
Cc1ccc2c(Cl)cc(Cl)c(OCC(=O)Nc3cccc(S(N)(=O)=O)c3)c2n1 | 2.41 | 1.7 | 84.0 | -0.16 | -1.2 | .
Cc1nc(C)c(-c2ccc(SCC(=O)Nc3ccccc3)nn2)s1 | . | -7.3 | 100.0 | . | -2.8 | .
O=C(c1cc(C(=O)N2CCCC2)cc([N+](=O)[O-])c1)N1CCCC1 | . | -6.4 | 90.0 | . | 2.9 | .
NNC(=O)COc1cccc(C(F)(F)F)c1 | 1.15 | -23.3 | 98.0 | -1.36 | 11.9* | 2.6
Cc1nc2c(-c3ccc(F)cc3)c(C)nn2c(C)c1CCC(=O)N1CCN(c2ccccc2)CC1 | . | -18.2 | 102.0 | 0.817 | 11.8* | 2.1
O=[N+]([O-])c1ccc2[nH]c(=S)sc2c1 | . | . | 95.0 | . | 1.1 | .
CC1CCCCC1NC(=O)Cn1nnc2ccccc2c1=O (stereo not given) | 0.0196 | 11.7 | 100.0 | -0.423 | 17.6* | -3.2
CCNC(=O)C1(C)CCCN(Cc2ccc(-c3ccccc3)o2)C1 (stereo not given) | . | . | 100.0 | . | . | .
COC(=O)c1c(NC(=O)c2ccccc2)sc(C(N)=O)c1C | 0.188 | 9.7 | 101.0 | -0.617 | 1.3 | .
Oc1ccc(C[C@H]2CN([C@@H](Cc3cccc(O)c3)CN3CCC[C@@H]3CN3C(=S)NC[C@@H]3Cc3ccccc3)C(=S)N2CC2CCCCC2)cc1 | . | . | 100.0 | . | . | .
CN(C)CCNC(=O)c1cccc(S(=O)(=O)Nc2ccc(F)cc2)c1 | -0.757 | -4.4 | 102.0 | -1.28 | 6.2* | 1.2
O=C(O)c1ccc(-c2nnc(-c3ccc([N+](=O)[O-])cc3)o2)cc1 | . | 6.4 | 102.0 | . | 9.4* | 2.5
Cc1ccc(S(=O)(=O)NCC(C)n2nc(C)cc2C)cc1 (stereo not given) | . | -1.5 | 100.0 | . | -3.2 | .
Cc1c(Cl)cccc1NC(=O)CCCn1cnc([N+](=O)[O-])n1 | 0.619 | 12.9 | 101.0 | 1.87 | -1.6 | .
Cc1nn(-c2ccc(F)cc2)c(Cl)c1/C=C/C(=O)N1CCNC(=O)C1 | 0.845 | -2.8 | 101.0 | -0.369 | -1.3 | .
CC1(c2nnnn2Cc2ccccc2)CCC(=O)N1CCCn1ccnc1 (stereo not given) | . | . | 95.0 | . | . | .
COc1ccccc1C(=O)OCC(=O)NC(=O)NC1CCCC1 | . | . | 90.0 | . | . | .
COc1cc(C(=O)NCc2nnc(SCC(=O)N3CCOCC3)o2)cc(OC)c1OC | -0.522 | -12.5 | 100.0 | -0.5 | 15.8* | -0.5
CCc1ccc(NC(=O)C2CCCN(S(=O)(=O)c3cnc[nH]3)C2)cc1 (stereo not given) | . | -4.2 | 97.0 | . | 10.6* | -0.1
CCCN(C(=O)c1cc(S(=O)(=O)N2CCCCCC2)ccc1OC)C1CCS(=O)(=O)C1 (stereo not given) | . | . | 97.0 | . | 0.5 | .
C=CCn1c(C2CCCCC2)n[nH]c1=S | 0.272 | 15.8 | 95.0 | -0.0178 | 1.1 | .
CC1Nc2nc(NC(=O)C(C)(C)C)[nH]c(=O)c2N(C)C1C (stereo not given) | 2.07 | -2.9 | 99.0 | 0.0109 | 12.4* | -0.5
Cc1ccc(S(=O)(=O)NCC(=O)N2CCCCC2)cc1 | 0.846 | -8.6 | 100.0 | 0.0091 | 11.6* | -41.7
Cc1ccn2c(=O)c(NC(=O)c3ccc4c(c3)OCO4)c(C)nc2c1 | . | . | 94.0 | . | -0.8 | .
Cc1cccc2c1CCCC2=O | . | . | 102.0 | . | 12.3* | -3.9
COc1ccccc1C(=O)NCCC(=O)NCCC12CC3CC(CC(C3)C1)C2 | . | -17.5 | 90.0 | . | 10.5* | -6.3
COc1ccc(-c2oc3c(c2C#CC(C)(C)O)C(OCCO)CC3)cc1 (stereo not given) | . | . | 97.0 | . | . | .
